Experimental data from different studies.
Lines come from different studies, so protocols differ.
TACR3: Neuromedin-K receptor (TACR3, Homo sapiens, UniProt P29371)
USP5: Ubiquitin carboxyl-terminal hydrolase 5 (USP5, Homo sapiens, UniProt P45974)
ADORA1: Adenosine receptor A1 (ADORA1, Homo sapiens, UniProt P30542)

CN(C)C(=O)COC(=O)Cc1ccc(OC(=O)c2ccc(NC(=N)N)cc2)cc1 — inhibition (Deubiquitinase OTUD6B (OTUD6B, Homo sapiens, UniProt Q8N6M0); enzyme activity; inhibitor; 10 µM): 1%
c1ccc(C(NCCNC(c2ccccc2)c2ccccc2)c2ccccc2)cc1 — inhibition (TACR3; cell-free assay; 10 µM): 61%
C#Cc1n[nH]c2c(-c3cn(C(C)c4ccccn4)c(=O)[nH]c3=O)cc(F)cc12 (stereo not drawn) — inhibition (Dual specificity protein kinase CLK1 (CLK1, Homo sapiens, UniProt P49759); enzyme activity; inhibitor; 1 µM): 3.7%
CCOC(=O)c1ccc(OC(=O)CCCCCNC(=N)N)cc1 — inhibition (USP5; enzyme activity; inhibitor; 10 µM): 1%
Cn1cc(-c2cccc(N3CCc4c(sc5c4CC(C)(C)C5)C3=O)c2CO)cc(Nc2ccncn2)c1=O — inhibition (Inhibitor of nuclear factor kappa-B kinase subunit alpha (CHUK, Homo sapiens, UniProt O15111); enzyme activity; inhibitor; 1 µM): -5%
CCCCSC[C@@]12C[C@@H]1[C@@H](n1cnc3c(NC(C4CCCC4)C4CCCC4)nc(Cl)nc31)[C@H](O)[C@@H]2O — inhibition (ADORA1; ligand displacement; radioligand; 10 µM): -1%
CNC(=O)[C@H](Cc1ccccc1)NC(=O)[C@H](CC(C)C)[C@H](CSc1cccs1)C(=O)NO — inhibition (Matrilysin (MMP7, Homo sapiens, UniProt P09237); enzyme activity; inhibitor; 100 pM): 4%
COc1cc(Nc2ncc(F)c(Nc3ccc4c(n3)NC(=O)C(C)(C)O4)n2)cc(OC)c1OC — inhibition (Serine/threonine-protein kinase 32C (STK32C, Homo sapiens, UniProt Q86UX6); binding; competition with immobilised ligand; 10 µM): 0%
COCCN(CCOC)C(=O)[C@@]12C[C@@H]1[C@@H](n1cnc3c(NC(C4CC4)C4CC4)nc(Cl)nc31)[C@H](O)[C@@H]2O — inhibition (ADORA1; ligand displacement; radioligand; 10 µM): 34%
CN(CCN1CCC(OC(=O)Nc2ccccc2-c2ccccc2)CC1)C(=O)c1ccc(CN2CCC(C(N)=O)CC2)cc1 — inhibition (TACR3; ligand displacement; radioligand; 1 µM): 1%
Cn1c(=O)c2ncnnc2n(C)c1=O — inhibition (USP5; enzyme activity; inhibitor; 17 µM): 98%
O[C@H]1[C@H](n2cnc3c(NC(C4CCCCC4)C4CCCCC4)nc(Cl)nc32)[C@H]2C[C@@]2(CCl)[C@H]1O — inhibition (ADORA1; ligand displacement; radioligand; 10 µM): 63%
N=C(N)c1ccc2cc(OC(=O)c3ccc(N=C(N)N)cc3)ccc2c1 — inhibition (USP5; enzyme activity; inhibitor; 10 µM): 0%
C[C@H](C(=O)N[C@H]1COc2ccccc2[C@@H]1S(C)(=O)=O)c1ccc(F)cc1 — inhibition (TACR3; cell-free assay; 10 µM): -11%
C#Cc1n[nH]c2c(-c3cn([C@@H](C)c4ccccc4)c(=O)[nH]c3=O)cc(F)cc12 — inhibition (Tyrosine-protein kinase receptor UFO (AXL, Homo sapiens, UniProt P30530); enzyme activity; inhibitor; 0.1 µM): 41.4%
